Source: ChEMBL document CHEMBL3044619, “Natural fungicides from Ruta graveolens L. leaves, including a new quinolone alkaloid” (J Agric Food Chem, 2003)
The source made the active and inactive calls. The calls are words filed in the database; no cut-off is given here.

What was measured:
Diaporthe ampelina [1] = test: Stimulation of Diaporthe ampelina growth at 30 to 300 uM after 120 hr by microplate photometric analysis; type: functional, organism-based
Method in brief: (§1)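 P. viticola was isolated from grape, and its conidia were harvested from 7–10-day PDA cultures, filtered and adjusted photometrically to 1.0 × 10^6/mL. Growth was run in RPMI broth buffered with 0.165 M MOPS (pH 7) at final 30, 100 or 300 µM (120 mM stocks in 95% ethanol), with duplicate wells, at 24 ± 2 °C under a 12-h photoperiod. A620 was read at 120 h and expressed relative to untreated conidia controls.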

Phomopsis obscurans [2] = test: Stimulation of Phomopsis obscurans growth at 30 to 300 uM after 120 hr by microplate photometric analysis; type: functional, organism-based; conditions: Paraphomopsis obscurans
Method in brief: (§2)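 Phomopsis conidia, from strawberry or grape isolates grown 7–10 days on PDA, were tested in RPMI/0.165 M MOPS (pH 7) microtiter wells. Ethanol stocks were diluted to final 30, 100 and 300 µM, with duplicate wells and compound-only blanks. Incubation was at 24 ± 2 °C under a 12-h photoperiod, with A620 read at 120 h because germination is slow. Results are % change versus untreated conidia controls, run twice in time (n = 4).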

Botrytis cinerea [3] = test: Stimulation of Botryotinia fuckeliana growth at 30 to 300 uM after 48 hr by microplate photometric analysis; type: functional, organism-based
Method in brief: (§3)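 96-well broth microdilution on conidia from 7–10-day PDA cultures of isolates from strawberry, grape or orchid. Conidia were in RPMI buffered with 0.165 M MOPS (pH 7). Ethanol stocks were diluted to final 30, 100 and 300 µM, with duplicate wells and compound-only blanks. Plates were incubated at 24 ± 2 °C under a 12-h photoperiod and read at A620 after 48 h. Results are % change versus untreated conidia controls, split-plot design run twice (n = 4).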

[4] = test system: Colletotrichum gloeosporioides; test: Stimulation of Colletotrichum gloeosporioides growth at 30 to 300 uM after 48 hr by microplate photometric analysis; type: functional, organism-based
Method in brief: (§4)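 Conidia came from 7–10-day PDA cultures (24 ± 2 °C, 12-h photoperiod) and were filtered and adjusted photometrically to 1.0 × 10^6/mL. B. cinerea was isolated from grape, C. gloeosporioides from strawberry and F. oxysporum from orchid. Growth was run in MOPS-buffered RPMI (0.165 M, pH 7) at final 30, 100 or 300 µM from 120 mM ethanol stocks, with duplicate wells, and read as A620 at 48 h. Results are % of untreated growth.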

Colletotrichum acutatum [5] = test: Stimulation of Colletotrichum acutatum growth at 30 uM after 48 hr by microplate photometric analysis; type: functional; method in brief: as §3
Diaporthe ampelina [6] = test: Antifungal activity against Diaporthe ampelina assessed as growth inhibition at 30 to 300 uM after 120 hr by microplate photometric analysis; type: functional, organism-based; method in brief: as §2
Phomopsis obscurans [7] = test: Antifungal activity against Phomopsis obscurans assessed as growth inhibition at 300 uM after 120 hr by microplate photometric analysis; type: functional; conditions: Paraphomopsis obscurans; for inhibition of growth at 300 µM: read-out: GI; method in brief: as §2
Phomopsis obscurans [8] = test: Antifungal activity against Phomopsis obscurans assessed as growth inhibition at 30 uM after 120 hr by microplate photometric analysis; type: functional; conditions: Paraphomopsis obscurans, read-out: GI; method in brief: as §2
Botrytis cinerea [9] = test: Antifungal activity against Botryotinia fuckeliana assessed as growth inhibition at 300 uM after 48 hr by microplate photometric analysis; type: functional, organism-based; method in brief: as §4
Fusarium solani = test: Fungistatic activity against Fusarium solani assessed as growth inhibition; type: functional, organism-based
Fusarium oxysporum [10] = test: Antifungal activity against Fusarium oxysporum assessed as growth inhibition at 300 uM after 48 hr by microplate photometric analysis; type: functional; conditions: read-out: GI; method in brief: as §3
Colletotrichum fragariae [11] = test: Antifungal activity against Colletotrichum fragariae assessed as growth inhibition at 300 uM after 48 hr by microplate photometric analysis; type: functional; conditions: read-out: GI; method in brief: as §3
Diaporthe ampelina [12] = test: Antifungal activity against Diaporthe ampelina assessed as growth inhibition at 30 uM after 120 hr by microplate photometric analysis; type: functional, organism-based; method in brief: as §1
Botrytis cinerea [13] = test: Antifungal activity against Botryotinia fuckeliana assessed as growth inhibition at 30 to 300 uM after 48 hr by microplate photometric analysis; type: functional, organism-based; method in brief: as §3
[14] = test system: Colletotrichum gloeosporioides; test: Antifungal activity against Colletotrichum gloeosporioides assessed as growth inhibition at 100 uM after 48 hr by microplate photometric analysis; type: functional; conditions: read-out: GI; method in brief: as §3
Colletotrichum fragariae [15] = test: Antifungal activity against Colletotrichum fragariae assessed as growth inhibition at 30 to 300 uM after 48 hr by microplate photometric analysis; type: functional; method in brief: as §3
Colletotrichum acutatum [16] = test: Antifungal activity against Colletotrichum acutatum assessed as growth inhibition at 300 uM after 48 hr by microplate photometric analysis; type: functional; conditions: read-out: GI; method in brief: as §3
Botrytis cinerea [17] = test: Stimulation of Botryotinia fuckeliana growth at 30 uM after 48 hr by microplate photometric analysis; type: functional, organism-based; method in brief: as §4
Fusarium oxysporum [18] = test: Stimulation of Fusarium oxysporum growth at 30 uM after 48 hr by microplate photometric analysis; type: functional, organism-based; method in brief: as §4
[19] = test system: Colletotrichum gloeosporioides; test: Antifungal activity against Colletotrichum gloeosporioides assessed as growth inhibition at 300 uM after 48 hr by microplate photometric analysis; type: functional; conditions: read-out: GI; method in brief: as §3
Phomopsis obscurans [20] = test: Antifungal activity against Phomopsis obscurans assessed as growth inhibition at 100 uM after 120 hr by microplate photometric analysis; type: functional; conditions: Paraphomopsis obscurans, read-out: GI; method in brief: as §2
Phomopsis obscurans [21] = test: Antifungal activity against Phomopsis obscurans assessed as growth inhibition at 30 to 300 uM after 120 hr by microplate photometric analysis; type: functional, organism-based; conditions: Paraphomopsis obscurans; method in brief: as §2
Diaporthe ampelina [22] = test: Antifungal activity against Diaporthe ampelina assessed as growth inhibition at 300 uM after 120 hr by microplate photometric analysis; type: functional; conditions: read-out: GI; method in brief: as §2

SMILES: O=c1cc(O)c2ccccc2o1 [4-HYDROXYCOUMARINS]
- Activity (Diaporthe ampelina [1]): Active
- Activity (Phomopsis obscurans [2]): Active
- Activity (Botrytis cinerea [3]): Active
- Activity [4]: Active
- Activity (Colletotrichum acutatum [5]): 15%

SMILES: COc1c2occc2cc2ccc(=O)oc12 [METHOXSALEN]
- growth inhibition (GI) (Diaporthe ampelina [6]): Active
- inhibition of growth at 300 µM (Phomopsis obscurans [7]): 100%
- inhibition of growth at 30 µM (Phomopsis obscurans [8]): 80%
- growth inhibition (GI) (Botrytis cinerea [9]): Active
- IC50 (Fusarium solani): 125 µM
- inhibition of growth at 300 µM (Fusarium oxysporum [10]): 50%
- Activity [4]: Active
- inhibition of growth at 300 µM (Colletotrichum fragariae [11]): 29%
- Activity (Colletotrichum acutatum [5]): 15%

SMILES: Cn1c(CCCCCCc2ccc3c(c2)OCO3)cc(=O)c2ccccc21
- growth inhibition (GI) (Diaporthe ampelina [12]): Active
- inhibition of growth at 30 µM (Phomopsis obscurans [8]): 100%
- growth inhibition (GI) (Botrytis cinerea [13]): Active
- inhibition of growth at 100 µM [14]: 67.7%
- growth inhibition (GI) (Colletotrichum fragariae [15]): Active
- inhibition of growth at 300 µM (Colletotrichum acutatum [16]): 57%

SMILES: COc1ccc2ccc(=O)oc2c1 [HERNIARIN]
- Activity (Diaporthe ampelina [1]): Active
- Activity (Botrytis cinerea [17]): Active
- growth inhibition (GI) (Botrytis cinerea [9]): Active
- Activity (Fusarium oxysporum [18]): Active
- Activity [4]: Active
- inhibition of growth at 300 µM (Colletotrichum fragariae [11]): 21%
- Activity (Colletotrichum acutatum [5]): 15%

SMILES: O=c1ccc2ccc(O)cc2o1 [UMBELLIFERONE]
- Activity (Diaporthe ampelina [1]): Active
- Activity (Phomopsis obscurans [2]): Active
- Activity (Botrytis cinerea [3]): Active
- Activity [4]: Active
- Activity (Colletotrichum acutatum [5]): 15%

SMILES: O=c1cc(CCCCc2ccc3c(c2)OCO3)[nH]c2ccccc12
- growth inhibition (GI) (Diaporthe ampelina [12]): Active
- inhibition of growth at 30 µM (Phomopsis obscurans [8]): 100%
- growth inhibition (GI) (Botrytis cinerea [9]): Active

SMILES: COc1cc2nc3occc3c(OC)c2cc1OC [KOKUSAGININE]
- growth inhibition (GI) (Diaporthe ampelina [12]): Active
- inhibition of growth at 300 µM (Phomopsis obscurans [7]): 100%
- inhibition of growth at 30 µM (Phomopsis obscurans [8]): 80%
- inhibition of growth at 300 µM [19]: 50%
- growth inhibition (GI) (Colletotrichum fragariae [15]): Active

SMILES: CCCCCCCCCc1cc(=O)c2ccccc2[nH]1
- growth inhibition (GI) (Diaporthe ampelina [12]): Active
- growth inhibition (GI) (Phomopsis obscurans [7]): inactive
- inhibition of growth at 100 µM (Phomopsis obscurans [20]): 100%
- Activity (Botrytis cinerea [17]): Active
- inhibition of growth at 300 µM (Fusarium oxysporum [10]): 37%
- growth inhibition (GI) (Colletotrichum fragariae [15]): Active
- inhibition of growth at 300 µM (Colletotrichum acutatum [16]): 50%

SMILES: COc1c2ccoc2cc2oc(=O)ccc12 [BERGAPTEN]
- growth inhibition (GI) (Diaporthe ampelina [6]): Active
- inhibition of growth at 30 µM (Phomopsis obscurans [8]): 80%
- IC50 (Fusarium solani): 27.7 µM
- Activity [4]: Active
- Activity (Colletotrichum acutatum [5]): 15%

SMILES: Cn1c(-c2ccc3c(c2)OCO3)cc(=O)c2ccccc21 [GRAVEOLINE]
- Activity (Diaporthe ampelina [1]): Active
- inhibition of growth at 100 µM (Phomopsis obscurans [20]): 100%
- Activity (Botrytis cinerea [17]): Active
- inhibition of growth at 300 µM (Fusarium oxysporum [10]): 44%
- growth inhibition (GI) (Colletotrichum fragariae [15]): Active

SMILES: O=C1C2CC=CCC2C(=O)N1SC(Cl)(Cl)Cl (configuration not stated) [CAPTAN]
- growth inhibition (GI) (Diaporthe ampelina [6]): Active
- growth inhibition (GI) (Phomopsis obscurans [21]): Active
- inhibition of growth at 300 µM (Fusarium oxysporum [10]): 100%

SMILES: CCCCNC(=O)n1c(NC(=O)OC)nc2ccccc21 [BENOMYL]
- inhibition of growth at 300 µM (Diaporthe ampelina [22]): 57%
- growth inhibition (GI) (Phomopsis obscurans [21]): Active
- growth inhibition (GI) (Botrytis cinerea [13]): Active
- inhibition of growth at 300 µM (Fusarium oxysporum [10]): 77%
- inhibition of growth at 300 µM [19]: 66%
- growth inhibition (GI) (Colletotrichum fragariae [15]): 76%
- inhibition of growth at 300 µM (Colletotrichum acutatum [16]): 33%
